Source: PubChem BioAssay (several laboratories)
SR-BI DiI inh: blocks mouse SR-BI lipid uptake from DiI-HDL. inhibition, % at 12.5 µM. ldlA[mSR-BI] CHO cells, DiI-HDL uptake fluorescence, 3 h. AID 488896. 0.96% of 320,000 active. Q61009;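 active = mean replicate inhibition of at least 70% and a set share of replicates each scoring 70 or more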;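 note: 0% = median of neutral control wells and 100% = median of positive control wells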
Target sequence (Q61009 whole entry, looked up): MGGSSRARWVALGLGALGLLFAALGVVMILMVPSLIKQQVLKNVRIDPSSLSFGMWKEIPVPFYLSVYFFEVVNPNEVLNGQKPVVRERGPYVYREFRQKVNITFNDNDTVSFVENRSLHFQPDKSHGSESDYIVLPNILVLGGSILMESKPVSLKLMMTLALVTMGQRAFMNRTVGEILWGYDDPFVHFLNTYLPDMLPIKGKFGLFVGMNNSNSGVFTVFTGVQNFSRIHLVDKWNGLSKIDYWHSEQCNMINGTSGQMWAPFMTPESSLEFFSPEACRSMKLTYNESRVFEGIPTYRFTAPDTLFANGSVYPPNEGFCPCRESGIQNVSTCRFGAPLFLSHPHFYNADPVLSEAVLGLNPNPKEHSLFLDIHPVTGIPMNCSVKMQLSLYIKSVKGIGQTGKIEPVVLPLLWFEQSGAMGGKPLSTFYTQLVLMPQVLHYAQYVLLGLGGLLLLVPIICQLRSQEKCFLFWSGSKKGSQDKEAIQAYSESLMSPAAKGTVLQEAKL
NOD2 RIPK2 PPI: NOD2-RIPK2 protein interaction inhibition; 0.38% of 360,000 active; CHO BLA complementation NOD2-RIPK2, CCF4 ratio; inhibition, % at 4.98 µM; in the data active = inhibition above about 21%;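 note: 0% = vehicle only and 100% = reference blocker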
Hep lipid drop: modulators of hepatic lipid droplet formation. AML12 mouse hepatocytes, oleate lipid droplets, BODIPY imaging. inhibition, % at 6.5 µM. 0.4% of 240,000 active. AID 1656;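 active = lipid droplet intensity inhibited by at least 50%, with more than 500 cells counted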
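Assay system: AML12 mouse liver cells | Compound dosing: One dose, 6.5 µM compound | Read-out basis: Droplet intensity reduction, % inhibition | Measured by: Fluorescence imaging, 20x objective, two fields per well | Schedule: Overnight treatment with compound plus oleate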
SR-BI uptake up: SR-BI HDL lipid transfer activation; AID 504775; 0.096% of 320,000 active; activation, % at 12.5 µM; CHO ldlA[mSR-BI] cells, DiI-HDL uptake fluorescence, 3 h; 100 = double the neutral-control signal;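 active = mean replicate activation of at least 60% and every replicate at or above 60%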;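 note: 0% = median plate neutral-control signal and 100% = twice that signal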
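system = CHO ldlA[mSR-BI] cells, LDL receptor-null, SR-BI overexpressing | medium = Ham's F12 with 0.5% BSA, HEPES 25 mM, pH 7.4 | probe or stimulus = DiI-HDL 10 µg/mL | compound dosing = single-point compound dose | incubation = compound exposure 3 h, 37 °C | technique = DiI fluorescence, bottom read | read-out = cell-associated DiI fluorescence as measure of HDL uptake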
TLR4-MyD88 BLA: TLR4-MyD88 interaction inhibition in cells; O00206+Q99836; AID 861; 0.18% of 200,000 active; inhibition, % at 8.4 µM; HeLa CL3-4 TLR4/MyD88 BLA complementation, FRET ratio; in the data active = inhibition above about 25%;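 note: 0% = vehicle and 100% = reference inhibitor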
TLR9-MyD88 inh: inhibitors of human TLR9-MyD88 binding | AID 504734 | inhibition, % at 4.98 µM | CHO BLA complementation TLR9-MyD88, CCF4 FRET ratio | 0.21% of 340,000 active;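 active = inhibition above the mean over all tested compounds plus 3 SD, cut at about 21% in these data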;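 note: 0% = DMSO only wells and 100% = clavulanate BLA inhibitor control wells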
* hit, by the source's call; . = not tested or not shown. This is a sample that favours compounds with a hit; in the whole collection about 1.6% have one here.

SMILES	SR-BI DiI inh	NOD2 RIPK2 PPI	Hep lipid drop	SR-BI uptake up	TLR4-MyD88 BLA	TLR9-MyD88 inh
COc1ccc(NC(=O)C2CCN(C(=O)C3CC(=O)N(c4ccc(C)cc4)C3)CC2)c(OC)c1 (stereo unspecified)	79*	-15	12	-79	.	-14
CCOc1ccccc1C(=O)Nc1ccccc1C(N)=O	34	-4	-3	-34	-8	-11
Cn1cccc1C(=O)N/N=C/c1c(Cl)cccc1Cl	6	-15	.	-6	.	-1
COc1ccc(OC)c(/C=N/N2CCN(c3ccc(Cl)cc3)CC2)c1	-148	2	-8	148*	.	-9
COc1ccc(C(O)c2nc(-c3ccccc3)cs2)cc1 (stereo unspecified)	.	0	.	.	.	.
COc1ccc(/C=C/C(=O)NC(=S)Nc2ccc(S(=O)(=O)N=C(N)N)cc2)cc1OC	-286	-4	45	286*	.	-5
C/C(=N\NC(=O)c1ccccc1)c1c(C)[nH]n(-c2ccccc2)c1=O	126*	-3	-5	-126	.	3
O=[N+]([O-])c1cccc(-c2ccc(/C=N/Nc3nc(N4CCCCC4)nc(N4CCCCC4)n3)o2)c1	84*	7	4	-84	-10	5
COc1ccccc1C1CC(=O)Nc2c1c(=O)n(C)c(=O)n2C (stereo unspecified)	0	-10	.	0	4	-5
COc1cc(C(=O)Nc2cccc(S(=O)(=O)N3CCCC3)c2)c([N+](=O)[O-])cc1OC	74*	2	.	-74	.	10
NS(=O)(=O)c1ccc(N2N=C(c3ccccc3)CC2c2ccccc2Br)cc1 (stereo unspecified)	45	8	.	-45	.	-5
CC(C)CN1C(=O)C(=O)N(CC(=O)N(C)CC(=O)Nc2ccc(F)cc2)C1=O	-3	-5	.	3	.	-6
COc1cccc(-c2nc(NC(C)(C)C)c3ccccc3n2)c1O	84*	2	.	-84	8	-1
Cc1ccc(C(=Cc2ccc([N+](=O)[O-])cc2)C(=O)O)cc1	.	-9	.	.	.	-6
Cc1ccc(C(=O)N2CCCCC2)cc1NC1=C(Cl)C(=O)N(Cc2ccccc2)C1=O	-6	-4	.	6	.	-10
O=C(CCn1c(=O)c2cccn2c2ccccc21)Nc1ccc(F)cc1	75*	0	-2	-75	.	6
CC(=NCCCn1ccnc1)C1=C(O)c2ccccc2C1=O	-61	8	.	61*	5	6
COc1ccc(/C=N/NC(=O)C(=O)Nc2ccccn2)cc1OC	3	-8	.	-3	6	0
COc1ccc([N+](=O)[O-])cc1NCC(=O)Nc1cc(S(=O)(=O)N2CCCCC2)ccc1C	4	-1	.	-4	.	4
COc1cc2oc3ccc(C#Cc4ccc(N)cc4)cc3c(=O)c2cc1OC	56	-2	.	-56	.	-12
CCOc1ccc(C(F)(F)F)cc1NC(=O)c1ccc(OC)c([N+](=O)[O-])c1	80*	-11	.	-80	5	-6
CC1CCCN(C2=C(NS(=O)(=O)c3ccc(Cl)cc3)C(=O)c3ccccc3C2=O)C1 (stereo unspecified)	56	-6	57*	-56	-12	4
Oc1ccc(/C=C/c2ccc3ccccc3n2)cc1	24	17	8	-24	-3	-1
CCCCOc1ccc(/C=C/C(=O)OCC(=O)N2CC(=O)Nc3ccccc32)cc1OCC	69	-9	-6	-69	0	5
Cc1cc(C)cc(NC(=S)N=Nc2c(O)n(C)c3ccc(S(=O)(=O)N4CCOCC4)cc23)c1	87*	3	5	-87	-2	-2
SMILES	SR-BI DiI inh	NOD2 RIPK2 PPI	Hep lipid drop	SR-BI uptake up	TLR4-MyD88 BLA	TLR9-MyD88 inh
CCNC(=S)N1CCc2cc(OC)c(OC)cc2C1COc1ccc(OC)cc1 (stereo unspecified)	38	1	16	-38	9	-5
CC1=C(C(=O)OCc2ccccc2)C(/C=C/c2ccccc2)NC(=S)N1 (stereo unspecified)	74*	-1	-10	-74	0	-5
CCCC1(c2ccccc2)NC(=O)N(CC(=O)NCc2ccc(C)cc2)C1=O (stereo unspecified)	-27	-8	23	27	.	2
CCOC(=O)C(C)(C)Oc1ccc(Cl)cc1	4	-20	.	-4	.	6
Cc1cc(C)n(-c2ccc(C(=O)Nc3ccccc3N3CCOCC3)cc2)n1	80*	-4	.	-80	6	4
CN(C)S(=O)(=O)c1cccc(NC(=O)/C=C/c2ccccc2[N+](=O)[O-])c1	75*	4	1	-75	-3	-3
CCCCCC(=O)Nc1nc(C)c(-c2csc(Nc3ccc(Cl)cc3)n2)s1	96*	2	.	-96	9	-4
CCCS(=O)(=O)N1CCC(C(=O)N2CCOCC2)CC1	-68	4	.	68*	7	-2
CCC(=O)N1c2ccc(S(=O)(=O)NCCc3ccccc3)cc2CC1C (stereo unspecified)	1	3	-1	-1	.	-5
CCCN(CCC)c1ccc(/C=C/c2ccc3cc(OCC)ccc3n2)cc1	71*	10	29	-71	.	-13
CCN(CC)S(=O)(=O)c1ccc(NC(=O)c2ccc(Cl)nc2)cc1	76*	-12	1	-76	.	-5
CN(C(=O)c1cccc(NC(=O)Cc2ccc(NC(=O)C3CCCN(C(=O)C4CCCC4)C3)cc2)c1)C1CCCCC1 (stereo unspecified)	83*	-15	.	-83	.	-17
O=C1NC(=Nc2ccc(Cl)cc2)/C(=C/c2ccco2)S1	82*	-4	-1	-82	-2	1
COCC1=C(C(=O)OC(C)OC(=O)OC(C)C)N2C(=O)[C@@H](NC(=O)/C(=N\OC)c3csc(N)n3)[C@H]2SC1 (stereo partly specified)	88*	-21	.	-88	.	2
COC(=O)C1CC2(C(=O)OC)CC(C(=O)OC)(CC(C(=O)OC)C2=O)C1=O (stereo unspecified)	-1	-8	.	1	.	6
Cc1ccc(NC(=O)/C(C#N)=N/Nc2ccc(C(=O)O)cc2)c(C)c1	-27	-16	3	27	.	5
COc1ccc(S(=O)(=O)Nc2ccccc2C(=O)Nc2nc(-c3ccc(F)cc3)cs2)cc1OC	45	-3	-47	-45	-1	-11
COc1ccc(-c2cc(-c3ccccc3O)[nH]n2)cc1OC	39	6	.	-39	3	-1
Nc1[nH]c(C(=O)c2ccccc2)c(-c2ccc(Cl)c(F)c2)c1C(=O)NCCc1c[nH]c2ccccc12	.	1	.	.	.	.
CCOC(=O)c1c(C)[nH]c(C2=NNC(=Nc3ccccc3)SC2)c1C	31	-9	-25	-31	0	-5
CC1CCCC(C)N1C(=O)COC(=O)c1ccc(O)cc1 (stereo unspecified)	5	-2	-1	-5	-20	-10
COc1cc2c(c(OC)c1OC)-c1ccc(NCc3ccccc3)c(=O)cc1C(NC(C)=O)CC2 (stereo unspecified)	.	2	.	.	.	5
